Activity calls are given as the source filed them. The calls are words filed in the database; no cut-off is given here.
How the values were obtained:
[1] = Binding affinity to recombinant Cryptococcus neoformans var. grubii H99 major aspartyl peptidase 1 assessed as inhibition constant
Cryptococcus neoformans [2] = assay: Antifungal activity against Cryptococcus neoformans var. grubii H99 expressing major aspartyl peptidase 1 assessed as growth inhibition measured after 48 hrs; format: functional, organism-based; settings: dose 0.1-50 µM
Outline: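 C. neoformans H99 grown in YNB with 2% glucose; overnight cultures diluted to OD600 0.1 with 0.1, 1.0, 10 or 50 μM compound or 0.5% DMSO vehicle. Incubated at 30 °C on a tube rotator; terminal saturation density read as OD600 after 48 h. Triplicate cultures, mean ± standard deviation.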

MCF7 = assay: Cytotoxicity against human MCF7 cells assessed as cell viability by celltiter-glo luminescent cell viability assay; format: functional
Cryptococcus neoformans [3] = assay: Antifungal activity against may1delta Cryptococcus neoformans var. grubii H99 assessed as reduction of density in logarithmic phase at 50 uM measured upto 48 hrs; format: functional, organism-based; settings: time hrs <=48
Outline: (§1)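 Logarithmically growing may1Δ (and H99) yeast pelleted and resuspended to OD600 0.1 in unbuffered YNB or YNB with 50 mM MES pH 6.5. Treated with 50 μM compound or 0.5% DMSO vehicle at 30 °C on a tube rotator. OD600 read every 2 h for 12 h, then at 24 and 48 h. Triplicate cultures, mean ± standard deviation.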

Cathepsin D = Cathepsin D (Homo sapiens, UniProt P07339); assay: Inhibition of human cathepsin D assessed as inhibition constant using ACC-GKPILFFRILK-(DNP)-(dR)-NH2 as substrate by spectrophotometric analysis
[4] = Inhibition of porcine pepsin assessed as inhibition constant using BSA-bromophenol blue as substrate by spectrophotometric analysis; parameters: species or system Sus scrofa
[5] = target: Human immunodeficiency virus type 1 protease (Human immunodeficiency virus 1, UniProt Q72874); assay: Inhibition of wild type HIV-1 protease assessed as initial inhibition constant by spectrophotometric analysis
CCRF-CEM = assay: Cytotoxicity against human CCRF-CEM cells assessed as cell viability by celltiter-glo luminescent cell viability assay; format: cell-based
HeLa = assay: Cytotoxicity against human HeLa cells assessed as cell viability by celltiter-glo luminescent cell viability assay; format: functional
HL-60 = assay: Cytotoxicity against human HL-60 cells assessed as cell viability by celltiter-glo luminescent cell viability assay; format: functional
Cathepsin E = target: T1, Cathepsin E (Homo sapiens, UniProt P14091); assay: Inhibition of human cathepsin E assessed as inhibition constant using ACC-GKPILFFRILK-(DNP)-(dR)-NH2 as substrate by spectrophotometric analysis
T1 sequence (P14091 whole entry): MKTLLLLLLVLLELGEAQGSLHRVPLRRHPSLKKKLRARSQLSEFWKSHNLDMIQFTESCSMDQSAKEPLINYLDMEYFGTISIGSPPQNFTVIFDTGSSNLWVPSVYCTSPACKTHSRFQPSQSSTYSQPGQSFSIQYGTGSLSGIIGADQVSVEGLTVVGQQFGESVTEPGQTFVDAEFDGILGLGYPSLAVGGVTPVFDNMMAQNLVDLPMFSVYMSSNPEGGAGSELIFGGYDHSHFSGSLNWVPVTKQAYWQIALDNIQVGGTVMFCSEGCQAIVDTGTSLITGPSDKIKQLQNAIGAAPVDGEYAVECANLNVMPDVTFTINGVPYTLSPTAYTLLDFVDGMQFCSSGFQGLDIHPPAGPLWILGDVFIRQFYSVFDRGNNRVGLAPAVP

Cryptococcus neoformans [6] = assay: Antifungal activity against may1delta Cryptococcus neoformans var. grubii H99 assessed as reduction of density in stationary phase at 50 uM measured upto 48 hrs; format: functional, organism-based; settings: time hrs <=48; outline: as §1
Renin = target: T2, Renin (Homo sapiens, UniProt P00797); assay: Inhibition of human renin assessed as inhibition constant using H-R-E(EDANS)-1HPFHLVIHT-K(DABCYL)-R-OH as susbtrate by spectrophotometric analysis
T2 sequence (P00797 whole entry): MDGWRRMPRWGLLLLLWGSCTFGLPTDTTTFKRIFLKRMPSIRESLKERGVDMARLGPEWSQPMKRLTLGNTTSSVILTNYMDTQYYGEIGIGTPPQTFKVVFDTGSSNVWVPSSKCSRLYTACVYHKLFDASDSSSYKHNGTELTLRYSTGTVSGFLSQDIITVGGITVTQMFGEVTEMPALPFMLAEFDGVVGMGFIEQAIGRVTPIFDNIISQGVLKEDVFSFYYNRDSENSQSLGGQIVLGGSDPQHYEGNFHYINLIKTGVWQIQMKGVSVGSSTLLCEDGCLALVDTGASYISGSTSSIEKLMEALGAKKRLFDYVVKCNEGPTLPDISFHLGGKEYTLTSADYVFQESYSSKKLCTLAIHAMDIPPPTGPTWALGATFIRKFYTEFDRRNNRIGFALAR

HepG2 = assay: Cytotoxicity against human HepG2 cells assessed as cell viability by celltiter-glo luminescent cell viability assay; format: functional

Chain of Cathepsin D (P07339 65-162 limits assumed): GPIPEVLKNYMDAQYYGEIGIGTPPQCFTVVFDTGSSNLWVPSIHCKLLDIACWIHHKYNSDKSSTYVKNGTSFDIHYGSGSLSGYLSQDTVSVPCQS
Chain of Cathepsin D (P07339 169-412 limits assumed): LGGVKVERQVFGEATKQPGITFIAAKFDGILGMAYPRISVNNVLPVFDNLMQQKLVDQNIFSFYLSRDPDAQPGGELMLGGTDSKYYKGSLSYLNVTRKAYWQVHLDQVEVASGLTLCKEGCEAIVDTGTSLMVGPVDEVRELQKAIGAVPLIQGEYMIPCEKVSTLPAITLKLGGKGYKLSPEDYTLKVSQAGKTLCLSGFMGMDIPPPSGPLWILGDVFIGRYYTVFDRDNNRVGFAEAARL

Structure (SMILES)	Ki [1]	further results
CC[C@H](C)[C@H](NC(=O)[C@H](CCC(N)=O)NC(=O)C[C@H](O)[C@H](Cc1ccccc1)NC(=O)OCc1ccccc1)C(N)=O	240 nM	–
CCC[C@H](NC(=O)[C@H](CCC(=O)O)NC(=O)C[C@H](O)[C@H](Cc1ccccc1)NC(=O)OCc1ccccc1)C(N)=O	410 nM	–
CC(C)C[C@H](NC(=O)[C@H](CCC(=O)O)NC(=O)C[C@H](O)[C@H](Cc1ccccc1)NC(=O)OCc1ccccc1)C(N)=O	160 nM	–
CCOP(=O)(COc1ccc(C[C@H](NC(=O)O[C@H]2CO[C@H]3OCC[C@H]32)[C@H](O)CN(CC(C)C)S(=O)(=O)c2ccc(OC)cc2)cc1)OCC	170 nM	–
CCCC[C@H](NC(=O)[C@H](CCC(N)=O)NC(=O)C[C@H](O)[C@H](Cc1ccccc1)NC(=O)OCc1ccccc1)C(N)=O	170 nM	–
Cc1nc(COc2ccc(C[C@H](NC(=O)O[C@H]3CO[C@H]4OCC[C@H]43)[C@H](O)CN(CC(C)C)S(=O)(=O)c3ccc4c(c3)OCO4)cc2)cs1 [BRECANAVIR]	350 nM	–
NC(=O)CC[C@H](NC(=O)C[C@H](O)[C@H](Cc1ccccc1)NC(=O)OCc1ccccc1)C(=O)N[C@@H](Cc1ccccc1)C(N)=O	320 nM	–
NC(=O)[C@H](Cc1c[nH]c2ccccc12)NC(=O)[C@H](CCC(=O)O)NC(=O)C[C@H](O)[C@H](Cc1ccccc1)NC(=O)OCc1ccccc1	340 nM	–
C[C@@H](O)[C@H](NC(=O)[C@H](CCC(=O)O)NC(=O)C[C@H](O)[C@H](Cc1ccccc1)NC(=O)OCc1ccccc1)C(N)=O	250 nM	–
CCCC[C@H](NC(=O)[C@H](CCC(=O)O)NC(=O)C[C@H](O)[C@H](Cc1ccccc1)NC(=O)OCc1ccccc1)C(N)=O	180 nM	Activity (Cryptococcus neoformans [2]): Dose-Dependent Effect
CC[C@H](NC(=O)[C@H](CCC(=O)O)NC(=O)C[C@H](O)[C@H](Cc1ccccc1)NC(=O)OCc1ccccc1)C(N)=O	760 nM	–
NC(=O)CC[C@H](NC(=O)C[C@H](O)[C@H](Cc1ccccc1)NC(=O)OCc1ccccc1)C(=O)N[C@@H](CCc1ccccc1)C(N)=O	64 nM	–
CSCC[C@H](NC(=O)[C@H](CCC(N)=O)NC(=O)C[C@H](O)[C@H](Cc1ccccc1)NC(=O)OCc1ccccc1)C(N)=O	290 nM	–
NC(=O)[C@H](Cc1ccccc1)NC(=O)[C@H](CCC(=O)O)NC(=O)C[C@H](O)[C@H](Cc1ccccc1)NC(=O)OCc1ccccc1	390 nM	–
CC(C)[C@H](NC(=O)[C@H](CCC(N)=O)NC(=O)C[C@H](O)[C@H](Cc1ccccc1)NC(=O)OCc1ccccc1)C(N)=O	120 nM	–
CCC[C@H](NC(=O)[C@H](CCC(N)=O)NC(=O)C[C@H](O)[C@H](Cc1ccccc1)NC(=O)OCc1ccccc1)C(N)=O	470 nM	–
C[C@@H](O)[C@H](NC(=O)[C@H](CCC(N)=O)NC(=O)C[C@H](O)[C@H](Cc1ccccc1)NC(=O)OCc1ccccc1)C(N)=O	1300 nM	–
CSCC[C@H](NC(=O)[C@H](CCC(=O)O)NC(=O)C[C@H](O)[C@H](Cc1ccccc1)NC(=O)OCc1ccccc1)C(N)=O	280 nM	–
CC[C@H](NC(=O)[C@H](CCC(N)=O)NC(=O)C[C@H](O)[C@H](Cc1ccccc1)NC(=O)OCc1ccccc1)C(N)=O	1200 nM	–
NC(=O)[C@@H](NC(=O)[C@H](CCC(=O)O)NC(=O)C[C@H](O)[C@H](Cc1ccccc1)NC(=O)OCc1ccccc1)c1ccccc1	210 nM	–
CC[C@H](C)[C@H](NC(=O)[C@H](CCC(=O)O)NC(=O)C[C@H](O)[C@H](Cc1ccccc1)NC(=O)OCc1ccccc1)C(N)=O	410 nM	–
NC(=O)[C@H](CC1CCCCC1)NC(=O)[C@H](CCC(=O)O)NC(=O)C[C@H](O)[C@H](Cc1ccccc1)NC(=O)OCc1ccccc1	160 nM	–
NC(=O)CC[C@H](NC(=O)C[C@H](O)[C@H](Cc1ccccc1)NC(=O)OCc1ccccc1)C(=O)N[C@@H](CC1CCCCC1)C(N)=O	400 nM	–
CC(C)[C@H](NC(=O)[C@H](Cc1ccccc1)C[C@H](O)[C@H](Cc1ccccc1)NC(=O)OC(C)(C)C)C(=O)N[C@@H](Cc1ccccc1)C(=O)N1CCOCC1	13 nM	–
CC(C)[C@H](NC(=O)[C@H](CCC(=O)O)NC(=O)C[C@H](O)[C@H](Cc1ccccc1)NC(=O)OCc1ccccc1)C(N)=O	82 nM	Activity (Cryptococcus neoformans [2]): Dose-Dependent Effect
NC(=O)CC[C@H](NC(=O)C[C@H](O)[C@H](Cc1ccccc1)NC(=O)OCc1ccccc1)C(=O)N[C@H](C(N)=O)c1ccccc1	360 nM	–
CC(C)CN(C[C@@H](O)[C@H](Cc1ccccc1)NC(=O)O[C@H]1CCOC1)S(=O)(=O)c1ccc(N)cc1	750 nM	–
NC(=O)[C@H](CCc1ccccc1)NC(=O)[C@H](CCC(=O)O)NC(=O)C[C@H](O)[C@H](Cc1ccccc1)NC(=O)OCc1ccccc1	12 nM	CC50 (MCF7): > 80000 nM; Activity (Cryptococcus neoformans [3]): inactive; Ki (Cathepsin D): 620 nM; Ki [4]: 1600 nM; Ki [5]: 0.032 nM; Activity (Cryptococcus neoformans [2]): Dose-Dependent Effect; CC50 (CCRF-CEM): > 80000 nM; CC50 (HeLa): > 80000 nM; CC50 (HL-60): > 80000 nM; Ki (Cathepsin E): 440 nM; Activity (Cryptococcus neoformans [6]): inactive; Ki (Renin): 19000 nM; CC50 (HepG2): > 80000 nM

Reference: ChEMBL document CHEMBL5036316, “Re-emerging Aspartic Protease Targets: Examining Cryptococcus neoformans Major Aspartyl Peptidase 1 as a Target for Antifungal Drug Discovery” (J Med Chem, 2021)
